Reference: paper PMC5028098 (International Journal of Nanomedicine, 2016)

Key:
Format in all cases: cell-based, human
HUVECs = assay: Transwell migration; conditions: HUVECs in TCM from treated MDA-MB231 cells, dose-dependent for HBP
MMP2 = assay: Western blot of MMP2 in HUVECs incubated with TCM; conditions: TCM 24 hours, dose-dependent for HBP
In short: (§1)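 HUVECs (2×10^5) were grown to 90% confluence, starved 12 h in 2% serum, then incubated 24 h with conditioned medium from MDA-MB231 cells treated with graded test-peptide concentrations. Cells were lysed on ice. Equal protein (40 μg, Bradford) was run on 10% SDS-PAGE and blotted to nitrocellulose. Primary antibody incubation was 4 h at 4°C, followed by HRP anti-rabbit IgG (1:2,000). Bands were quantified by densitometry relative to untreated-medium control; three experiments, mean ± SD.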

MMP9 = assay: Western blot of MMP9 in HUVECs incubated with TCM; conditions: TCM 24 hours, decreased to a greater extent than MMP2 for HBP
In short: as §1

Substance: VEGF
- effect on migration / number of invasive ECs (HUVECs): no inhibitory effect
- expression of MMP2 in HUVECs (MMP2): not affected
- expression of MMP9 in HUVECs (MMP9): not affected
